Assay results reported in ChEMBL document CHEMBL1135766, “Synthesis of conformationally constrained analogues of linezolid: structure-activity relationship (SAR) studies on selected novel tricyclic oxazolidinones” (2002).
≈ marks a conversion by molar mass, not a printed value.

Assays:
Staphylococcus aureus [1] = assay: In vitro antibacterial activity against methicillin resistant Staphylococcus aureus ATCC 33591 (S. a. 019); assay type: functional
Method in brief: (§1)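 Broth microdilution MIC per NCCLS guidelines in Mueller Hinton medium. Doubling dilutions from 256 to 1 μg/mL, inoculum (1–5) × 10⁵ CFU/mL, incubated overnight in ambient air at 35 °C. MIC is the lowest concentration giving complete growth inhibition. Linezolid and vancomycin served as controls.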

Enterococcus faecium = assay: In vitro antibacterial activity against Enterococcus faecium ATCC 12202 (E.fm 154) vancomycin resistant; assay type: functional, enterococcus fecium; method in brief: as §1
Enterococcus faecalis [2] = assay: In vitro antibacterial activity against Enterococcus faecalis ATCC 29212 (E. f. 034) vancomycin sensitive; assay type: functional; method in brief: as §1
Staphylococcus aureus [3] = assay: In vitro antibacterial activity against Staphylococcus aureus ATCC 29213 (S. a. 035); assay type: functional
Method in brief: (§2)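 Broth microdilution per NCCLS guidelines in Mueller Hinton medium. Doubling dilutions 256–1 μg/mL; inoculum (1–5) × 10⁵ CFU/mL; plates incubated overnight at 35 °C in ambient air. MIC read as the lowest concentration giving complete growth inhibition. Linezolid and vancomycin served as controls.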

Enterococcus faecalis [4] = assay: In vitro antibacterial activity against Enterococcus faecalis NCTC 12201 (E. f. 153) vancomycin resistant; assay type: functional; method in brief: as §1
Staphylococcus aureus [5] = assay: In vitro antibacterial activity against Staphylococcus aureus ATCC 49951 (S. a. 213); assay type: functional; method in brief: as §1
Enterococcus faecalis [6] = assay: In vitro antibacterial activity against Enterococcus faecalis ATCC 29212 (E. f. 153) vancomycin sensitive; assay type: functional; method in brief: as §2
Mus musculus [7] = assay: In vivo antibacterial activity in a murine systemic infection model (95%confidence limits); assay type: functional
Method in brief: (§3)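 Female Swiss Albino mice (22–25 g, n = 6) were infected intraperitoneally with 0.5 mL S. aureus ATCC 29213. The inoculum was grown 2–3 h at 35 °C in BHI broth and adjusted to 100 × LD50 in 5% hog gastric mucin. Compound was suspended in 0.25% carboxymethyl cellulose and given orally 1 and 6 h post-infection; controls received saline. Cumulative mortality was scored over 48 h, and ED50 was derived by linear regression.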

Mus musculus [8] = assay: In vivo antibacterial activity in a murine systemic infection model; assay type: functional; method in brief: as §3

Structure (SMILES): O=C(CC(F)(F)F)NC[C@H]1CN(c2cc(F)c3c(c2)OC[C@@H]2CCCN32)C(=O)O1
- MIC (Staphylococcus aureus [1]): 4 µg/mL (≈ 9.58 µM)
- MIC (Enterococcus faecium): 4 µg/mL (≈ 9.58 µM)
- MIC (Enterococcus faecalis [2]): 4 µg/mL (≈ 9.58 µM)
- MIC (Staphylococcus aureus [3]): 8 µg/mL (≈ 19.2 µM)
- MIC (Enterococcus faecalis [4]): 4 µg/mL (≈ 9.58 µM)
- MIC (Staphylococcus aureus [5]): 8 µg/mL (≈ 19.2 µM)

Structure (SMILES): O=C1O[C@@H](C/N=C(/S)N2CCOCC2)CN1c1cc(F)c2c(c1)OC[C@@H]1CCCN21
- MIC (Staphylococcus aureus [1]): 16 µg/mL (≈ 36.7 µM)
- MIC (Enterococcus faecium): 16 µg/mL (≈ 36.7 µM)
- MIC (Enterococcus faecalis [2]): 16 µg/mL (≈ 36.7 µM)
- MIC (Staphylococcus aureus [3]): 16 µg/mL (≈ 36.7 µM)
- MIC (Enterococcus faecalis [4]): 16 µg/mL (≈ 36.7 µM)
- MIC (Staphylococcus aureus [5]): 16 µg/mL (≈ 36.7 µM)

Structure (SMILES): CC(=O)NC[C@H]1CN(c2ccc3c(c2)OC[C@@H]2CCCN32)C(=O)O1
- MIC (Staphylococcus aureus [1]): 4 µg/mL (≈ 12.1 µM)
- MIC (Enterococcus faecium): 16 µg/mL (≈ 48.3 µM)
- MIC (Enterococcus faecalis [2]): 16 µg/mL (≈ 48.3 µM)
- MIC (Staphylococcus aureus [3]): 8 µg/mL (≈ 24.1 µM)
- MIC (Enterococcus faecalis [4]): 16 µg/mL (≈ 48.3 µM)
- MIC (Staphylococcus aureus [5]): 4 µg/mL (≈ 12.1 µM)

Structure (SMILES): CN[C@H](CC(C)C)C(=O)N[C@H]1C(=O)N[C@@H](CC(N)=O)C(=O)N[C@H]2C(=O)N[C@H]3C(=O)N[C@H](C(=O)N[C@H](C(=O)O)c4cc(O)cc(O)c4-c4cc3ccc4O)[C@H](O)c3ccc(c(Cl)c3)Oc3cc2cc(c3O[C@@H]2O[C@H](CO)[C@@H](O)[C@H](O)[C@H]2O[C@H]2C[C@](C)(N)[C@H](O)[C@H](C)O2)Oc2ccc(cc2Cl)[C@H]1O [VANCOMYCIN]
- MIC (Enterococcus faecalis [6]): 2 µg/mL (≈ 1.38 µM)
- MIC (Enterococcus faecium): > 32 µg/mL
- MIC (Enterococcus faecalis [2]): 2 µg/mL (≈ 1.38 µM)
- ED50 (Mus musculus [7]): 3.93 mg/kg

Structure (SMILES): O=C(CCl)NC[C@H]1CN(c2ccc3c(c2)OC[C@@H]2CCCN32)C(=O)O1
- MIC (Enterococcus faecalis [6]): 4 µg/mL (≈ 10.9 µM)
- MIC (Staphylococcus aureus [1]): 2 µg/mL (≈ 5.47 µM)
- MIC (Enterococcus faecium): 8 µg/mL (≈ 21.9 µM)
- MIC (Enterococcus faecalis [2]): 4 µg/mL (≈ 10.9 µM)
- MIC (Staphylococcus aureus [3]): 4 µg/mL (≈ 10.9 µM)

Structure (SMILES): CCCCCC(=O)NC[C@H]1CN(c2cc(F)c3c(c2)OC[C@@H]2CCCN32)C(=O)O1
- MIC (Staphylococcus aureus [1]): 16 µg/mL (≈ 39.5 µM)
- MIC (Enterococcus faecium): 32 µg/mL (≈ 78.9 µM)
- MIC (Enterococcus faecalis [2]): 32 µg/mL (≈ 78.9 µM)
- MIC (Staphylococcus aureus [3]): 32 µg/mL (≈ 78.9 µM)
- MIC (Enterococcus faecalis [4]): 32 µg/mL (≈ 78.9 µM)
- MIC (Staphylococcus aureus [5]): 32 µg/mL (≈ 78.9 µM)

Structure (SMILES): O=C(NC[C@H]1CN(c2ccc3c(c2)OC[C@@H]2CCCN32)C(=O)O1)C(F)F
- MIC (Enterococcus faecalis [6]): 4 µg/mL (≈ 10.9 µM)
- MIC (Staphylococcus aureus [1]): 2 µg/mL (≈ 5.44 µM)
- MIC (Enterococcus faecium): 4 µg/mL (≈ 10.9 µM)
- MIC (Enterococcus faecalis [2]): 4 µg/mL (≈ 10.9 µM)
- MIC (Staphylococcus aureus [3]): 4 µg/mL (≈ 10.9 µM)

Structure (SMILES): CCCCCCC(=O)NC[C@H]1CN(c2cc(F)c3c(c2)OC[C@@H]2CCCN32)C(=O)O1
- MIC (Staphylococcus aureus [1]): 32 µg/mL (≈ 76.3 µM)
- MIC (Enterococcus faecium): 32 µg/mL (≈ 76.3 µM)
- MIC (Enterococcus faecalis [2]): 32 µg/mL (≈ 76.3 µM)
- MIC (Staphylococcus aureus [3]): 32 µg/mL (≈ 76.3 µM)
- MIC (Enterococcus faecalis [4]): 32 µg/mL (≈ 76.3 µM)
- MIC (Staphylococcus aureus [5]): 32 µg/mL (≈ 76.3 µM)

Structure (SMILES): CCO/C(S)=N\C[C@H]1CN(c2cc(F)c3c(c2)OC[C@@H]2CCCN32)C(=O)O1
- MIC (Enterococcus faecalis [6]): 2 µg/mL (≈ 5.06 µM)
- MIC (Staphylococcus aureus [1]): 1 µg/mL (≈ 2.53 µM)
- MIC (Enterococcus faecium): 2 µg/mL (≈ 5.06 µM)
- MIC (Enterococcus faecalis [2]): 2 µg/mL (≈ 5.06 µM)
- MIC (Staphylococcus aureus [3]): 2 µg/mL (≈ 5.06 µM)
- MIC (Staphylococcus aureus [5]): 2 µg/mL (≈ 5.06 µM)

Structure (SMILES): CCCC(=O)NC[C@H]1CN(c2cc(F)c3c(c2)OC[C@@H]2CCCN32)C(=O)O1
- MIC (Staphylococcus aureus [1]): 4 µg/mL (≈ 10.6 µM)
- MIC (Enterococcus faecium): 4 µg/mL (≈ 10.6 µM)
- MIC (Enterococcus faecalis [2]): 4 µg/mL (≈ 10.6 µM)
- MIC (Staphylococcus aureus [3]): 4 µg/mL (≈ 10.6 µM)
- MIC (Enterococcus faecalis [4]): 4 µg/mL (≈ 10.6 µM)
- MIC (Staphylococcus aureus [5]): 4 µg/mL (≈ 10.6 µM)

Structure (SMILES): C/N=C(\S)NC[C@H]1CN(c2cc(F)c3c(c2)OC[C@@H]2CCCN32)C(=O)O1
- MIC (Staphylococcus aureus [1]): 2 µg/mL (≈ 5.26 µM)
- MIC (Enterococcus faecium): 4 µg/mL (≈ 10.5 µM)
- MIC (Enterococcus faecalis [2]): 2 µg/mL (≈ 5.26 µM)
- MIC (Staphylococcus aureus [3]): 4 µg/mL (≈ 10.5 µM)
- MIC (Enterococcus faecalis [4]): 4 µg/mL (≈ 10.5 µM)
- MIC (Staphylococcus aureus [5]): 4 µg/mL (≈ 10.5 µM)

Structure (SMILES): CCC/C(S)=N\C[C@H]1CN(c2cc(F)c3c(c2)OC[C@@H]2CCCN32)C(=O)O1
- ED50 (Mus musculus [8]): 30 mg/kg
- MIC (Staphylococcus aureus [1]): 1 µg/mL (≈ 2.54 µM)
- MIC (Enterococcus faecium): 1 µg/mL (≈ 2.54 µM)
- MIC (Enterococcus faecalis [2]): 1 µg/mL (≈ 2.54 µM)
- MIC (Staphylococcus aureus [3]): 2 µg/mL (≈ 5.08 µM)
- MIC (Enterococcus faecalis [4]): 1 µg/mL (≈ 2.54 µM)
- MIC (Staphylococcus aureus [5]): 2 µg/mL (≈ 5.08 µM)

Structure (SMILES): COC(=O)NC[C@H]1CN(c2cc(F)c3c(c2)OC[C@@H]2CCCN32)C(=O)O1
- ED50 (Mus musculus [8]): 3.3 mg/kg
- MIC (Staphylococcus aureus [1]): 2 µg/mL (≈ 5.47 µM)
- MIC (Enterococcus faecium): 2 µg/mL (≈ 5.47 µM)
- MIC (Enterococcus faecalis [2]): 2 µg/mL (≈ 5.47 µM)
- MIC (Staphylococcus aureus [3]): 2 µg/mL (≈ 5.47 µM)
- MIC (Enterococcus faecalis [4]): 2 µg/mL (≈ 5.47 µM)
- MIC (Staphylococcus aureus [5]): 2 µg/mL (≈ 5.47 µM)

Structure (SMILES): CC(=O)NC[C@H]1CN(c2cc(F)c3c(c2)OC[C@@H]2CCCN32)C(=O)O1
- ED50 (Mus musculus [8]): 8.6 mg/kg
- MIC (Staphylococcus aureus [1]): 1 µg/mL (≈ 2.86 µM)
- MIC (Enterococcus faecium): 4 µg/mL (≈ 11.4 µM)
- MIC (Enterococcus faecalis [2]): 2 µg/mL (≈ 5.72 µM)
- MIC (Staphylococcus aureus [3]): 2 µg/mL (≈ 5.72 µM)
- MIC (Enterococcus faecalis [4]): 2 µg/mL (≈ 5.72 µM)
- MIC (Staphylococcus aureus [5]): 2 µg/mL (≈ 5.72 µM)

Structure (SMILES): N=C(S)NC[C@H]1CN(c2cc(F)c3c(c2)OC[C@@H]2CCCN32)C(=O)O1
- MIC (Staphylococcus aureus [1]): 0.5 µg/mL (≈ 1.36 µM)
- MIC (Enterococcus faecium): 1 µg/mL (≈ 2.73 µM)
- MIC (Enterococcus faecalis [2]): 1 µg/mL (≈ 2.73 µM)
- MIC (Staphylococcus aureus [3]): 0.5 µg/mL (≈ 1.36 µM)
- MIC (Enterococcus faecalis [4]): 1 µg/mL (≈ 2.73 µM)
- MIC (Staphylococcus aureus [5]): 0.5 µg/mL (≈ 1.36 µM)

Structure (SMILES): CCCC/C(S)=N\C[C@H]1CN(c2cc(F)c3c(c2)OC[C@@H]2CCCN32)C(=O)O1
- MIC (Staphylococcus aureus [1]): 2 µg/mL (≈ 4.91 µM)
- MIC (Enterococcus faecium): 2 µg/mL (≈ 4.91 µM)
- MIC (Enterococcus faecalis [2]): 2 µg/mL (≈ 4.91 µM)
- MIC (Staphylococcus aureus [3]): 4 µg/mL (≈ 9.82 µM)
- MIC (Enterococcus faecalis [4]): 2 µg/mL (≈ 4.91 µM)
- MIC (Staphylococcus aureus [5]): 2 µg/mL (≈ 4.91 µM)

Structure (SMILES): CC(=O)NC[C@H]1CN(c2ccc(N3CCOCC3)c(F)c2)C(=O)O1 [LINEZOLID]
- ED50 (Mus musculus [8]): 3.91 mg/kg
- MIC (Staphylococcus aureus [1]): 1 µg/mL (≈ 2.96 µM)
- MIC (Enterococcus faecium): 2 µg/mL (≈ 5.93 µM)

Structure (SMILES): CC(C)C(=O)NC[C@H]1CN(c2cc(F)c3c(c2)OC[C@@H]2CCCN32)C(=O)O1
- MIC (Staphylococcus aureus [1]): 8 µg/mL (≈ 21.2 µM)
- MIC (Enterococcus faecium): 16 µg/mL (≈ 42.4 µM)
- MIC (Enterococcus faecalis [2]): 16 µg/mL (≈ 42.4 µM)
- MIC (Staphylococcus aureus [3]): 8 µg/mL (≈ 21.2 µM)
- MIC (Enterococcus faecalis [4]): 16 µg/mL (≈ 42.4 µM)
- MIC (Staphylococcus aureus [5]): 8 µg/mL (≈ 21.2 µM)
